Where only a bound is given, the exact number is not on record here.

Series [1] deals with Plasmodium vinckei petteri. Briefly: Antiplasmodial activity Plasmodium vinckei petteri infected in CD mouse assessed as survival of infected mouse at 10 mg/kg/day, ip administered from day 0 to day 3 and measured on day 4 (reference value: 9.5 days). It counts as functional. The note with it: route intraperitoneal.
The subject of series [2] is Plasmodium vinckei petteri. Briefly: Antiplasmodial activity Plasmodium vinckei petteri infected in ip dosed CD mouse assessed as suppression of parasitaemia administered from day 0 to day 3 and measured on day 4 by Giemsa staining. Type of series: functional. In a few lines:
(§1)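 Female CD mice (mean weight 20 2 g) were infected on day 0 with 10⁶ P. vinckei petteri-infected red cells in RPMI. Groups of five received drug intraperitoneally daily from day 0 to 3. On day 4, parasitaemia was counted on Giemsa-stained smears (at least 5000 erythrocytes). Inhibition % = (control − treated)/control × 100, with RPMI-only mice as controls. ED₅₀ was taken as the dose giving 50% inhibition.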

The subject of series [3] is Plasmodium vinckei petteri. Briefly: Antiplasmodial activity Plasmodium vinckei petteri infected in CD mouse assessed as survival of infected mouse at 1 mg/kg/day, ip administered from day 0 to day 3 and measured on day 4 (reference value: 9.5 days). Type of series: functional. The settings on record: route intraperitoneal.
In series [4] the test system is Vero. Briefly: Cytotoxicity against african green monkey Vero cells. Type of series: cell-based. The settings on record: Chlorocebus sabaeus.
For series [5], the system named is Plasmodium vinckei petteri. Briefly: Antiplasmodial activity Plasmodium vinckei petteri infected in CD mouse assessed as suppression of parasitaemia at 1 mg/kg/day, ip administered from day 0 to day 3 and measured on day 4 by Giemsa staining relative to control. It counts as functional. The settings on record: route intraperitoneal. In a few lines: as §1
Series [6] deals with Plasmodium vinckei petteri. Briefly: Antiplasmodial activity Plasmodium vinckei petteri infected in CD mouse assessed as suppression of parasitaemia at 10 mg/kg/day, ip administered from day 0 to day 3 and measured on day 4 by Giemsa staining relative to control. Type of series: functional. The settings on record: route intraperitoneal. In a few lines:
as §1

Series [7] relates to Plasmodium vinckei petteri. Briefly: Antiplasmodial activity Plasmodium vinckei petteri infected in CD mouse assessed as suppression of parasitaemia at 2.5 mg/kg/day, ip administered from day 0 to day 3 and measured on day 4 by Giemsa staining relative to control. Type of series: functional. The note with it: route intraperitoneal. In a few lines:
as §1

Series [8] deals with Plasmodium vinckei petteri. Briefly: Antiplasmodial activity Plasmodium vinckei petteri infected in CD mouse assessed as survival of infected mouse at 5 mg/kg/day, ip administered from day 0 to day 3 and measured on day 4 (reference value: 9.5 days). It counts as functional. The settings on record: route intraperitoneal.
In series [9] the test system is Plasmodium vinckei petteri. Briefly: Antiplasmodial activity Plasmodium vinckei petteri infected in CD mouse assessed as survival of infected mouse at 2.5 mg/kg/day, ip administered from day 0 to day 3 and measured on day 4 (reference value: 9.5 days). It counts as functional. The note with it: route intraperitoneal.
In series [10] the test system is Mus musculus. Briefly: Toxicity in CD mouse infected with Plasmodium venckei petteri at 10 mg/kg/day, ip administered from day 0 to day 3. It counts as organism-based. Set-up: route intraperitoneal. The note with it: in vivo. In a few lines: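 CD female mice infected with 10⁶ P. vinckei petteri-infected red cells were given drug ip daily on days 0–3 and observed for signs of acute toxicity. Survival was followed for 13 days post-infection.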

Series [11] relates to Plasmodium falciparum. Briefly: Antiplasmodial activity against chloroquine-resistant Plasmodium falciparum FcM29 assessed as [3H]hypoxanthine incorporation after 48 hrs. It counts as functional, organism-based. In a few lines:
(§2)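 P. falciparum was cultured per Trager–Jensen with modifications and synchronised by magnetic concentration plus 5% sorbitol lysis. Cultures, mostly at ring stage, were exposed to increasing drug dilutions in triplicate for 48 h. Growth was measured by [³H]-hypoxanthine incorporation to give IC₅₀. Values are means of two independent experiments run in triplicate.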

Series [12] can be described thus: Selectivity ratio of IC50 for african green monkey Vero cells to IC50 for […] Plasmodium falciparum FcB1/ Columbia. It counts as ADME, cell-based. The settings on record: read-out: Ratio IC50. The method in brief:
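Selectivity index = Vero IC₅₀ / FcB1 IC₅₀. Vero cells were grown as for P. falciparum but with 10% foetal calf serum in place of 5% human serum, exposed to increasing concentrations for 48 h, and growth read by [³H]-hypoxanthine incorporation against untreated wells (100%). Doxorubicin served as control.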

Series [13] has as its system Plasmodium falciparum. Briefly: Antiplasmodial activity against chloroquine-resistant Plasmodium falciparum FcB1/Columbia assessed as [3H]hypoxanthine incorporation after 48 hrs. Type of series: functional, organism-based. In a few lines: as §2
Series [14] concerns Plasmodium vinckei petteri. Briefly: Antiplasmodial activity Plasmodium vinckei petteri infected in CD mouse assessed as suppression of parasitaemia at 5 mg/kg/day, ip administered from day 0 to day 3 and measured on day 4 by Giemsa staining relative to control. The note with it: route intraperitoneal. Type of series: functional. In a few lines: as §1
Series [15] relates to Plasmodium falciparum. Briefly: Antiplasmodial activity against chloroquine-sensitive Plasmodium falciparum 3D7 assessed as [3H]hypoxanthine incorporation after 48 hrs. Type of series: functional, organism-based. In a few lines:
as §2

Consider `CCN(CC)CCCC(C)Nc1ccnc2cc(Cl)ccc12` (configuration not stated) [CHLOROQUINE], for which the MSD in series [1] is more than 13 days; in series [3], 9.5 days. For the same compound, the ED50 in series [2] was determined as 5.5 mg/kg/day. Further, the half-maximal inhibitory concentration (IC50) in series [4] was more than 50000 nM. The inhibition in vivo at 1 mg/kg/day in series [5] was 3.2%. Besides, in series [6], the inhibition in vivo at 10 mg/kg/day turned out to be 94.8%.
In turn, `COc1cccc2c1C(=O)c1c(O)c3c(c(O)c1C2=O)C[C@@](O)(C(=O)CO)C[C@@H]3O[C@H]1C[C@H](N)[C@H](O)[C@H](C)O1` [DOXORUBICIN] displayed an IC50 in series [4] of 6400 nM.
With `COc1cc2c(ccc3c4cc(OC)c(OC)cc4c[n+](C)c23)cc1O.[I-]` [FAGARONINE IODIDE], the inhibition in vivo at 2.5 mg/kg/day in series [7] is 27%. Further, the MSD in series [8] is 10.7 days; in series [9], 11.5 days; in [1] it was more than 13 days; in [3], 8.6 days. The ED50 in [2] is 6 mg/kg/day. For the same compound, the Activity entry in [10] was “Non-toxic”. Besides, the half-inhibitory concentration (IC50) was 7.4 nM in series [11], more than 21000 nM in [4], 14.9 nM in series [13] and 7.6 nM in series [15]. Further, in series [12], the selectivity ratio was more than 1400. The inhibition in vivo at 1 mg/kg/day in [5] turned out to be 4.8%. In addition, the inhibition in vivo at 5 mg/kg/day in series [14] is 38.1%. For the same compound, in series [6], the inhibition in vivo at 10 mg/kg/day was determined as 91.5%.

The values are drawn from ChEMBL document CHEMBL2057190, “Short synthesis and antimalarial activity of fagaronine” (Bioorg Med Chem, 2012).
